Assay [1] has as its system Cavia porcellus. The assay is described as follows: Local anesthetic activity using modification of the guinea pig intracutaneous wheal method. In kind it is functional. Put shortly: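 Guinea pigs, four per test. Each animal received four intracutaneous injections: propranolol standard at 0.6 and 0.2%, test high dose 0.6-2% and low dose 0.2-0.67%. Wheals marked. Skin pricked with a 23-gauge needle six times inside and six times outside the wheal every 5 min up to 30 min. Activity expressed relative to propranolol with 95% confidence limits.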

In assay [2] the test system is Canis familiaris. The assay is described as follows: Heart rate of the dog was measured after drug administration to dogs. In kind it is functional, Canis lupus familiaris. An outline of the steps:
(§1)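 Dogs anesthetized with pentobarbital 35 mg/kg. Ouabain given iv at 40 μg/kg, then 20 μg/kg 30 min later, then 10 μg/kg every 15 min until ventricular tachycardia persisted. About 20 min after the last ouabain dose, compound given iv over 3 min, starting at 5 mg/kg. Further 5 or 10 mg/kg doses given at 15-min intervals, up to 15 or 20 mg/kg, until sinus rhythm returned. Dogs observed 2 h.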

In assay [3] the test system is Canis familiaris. Nature of the assay: Heart rate of the dog was measured after ouabain administration to dogs. In kind it is functional, Canis lupus familiaris. Put shortly: as §1
Assay [4] is filed under the species Canis familiaris. Nature of the assay: Duration of the reversal of ouabain induced arrhythmia was measured. In kind it is functional, Canis lupus familiaris. An outline of the steps: as §1
Assay [5] is filed under the species Canis familiaris. The assay is described as follows: Concentration of ouabain required to induce arrhythmia in dogs. In kind it is functional, Canis lupus familiaris. Put shortly:
as §1

Assay [6] is filed under the species Canis familiaris. The assay is described as follows: Concentration required to reverse ouabain induced arrhythmia in dogs. In kind it is functional, Canis lupus familiaris. Put shortly:
as §1

Assay [7] is filed under the species Canis familiaris. The assay is described as follows: Number of dogs reverted in ouabain induced arrhythmia. In kind it is functional, Canis lupus familiaris. An outline of the steps:
as §1

The species named for assay [8] is Canis familiaris. Nature of the assay: Number of dogs used in ouabain induced arrhythmia. In kind it is functional, Canis lupus familiaris. Put shortly:
as §1

Assay [9] is filed under the species Canis familiaris. Nature of the assay: Number of dogs reverted ouabain induced arrhythmia. In kind it is functional, Canis lupus familiaris. An outline of the steps:
as §1

The species entered for assay [10] is Canis familiaris. Nature of the assay: Number of dogs used ouabain induced arrhythmia. In kind it is functional, Canis lupus familiaris. Put shortly:
as §1

The compound `O[C@H](c1nccs1)[C@@H]1CC2CCN1CC2` (single isomer, unassigned) came in with an Activity in assay [1] of 0.8.
With `O[C@H](C1=C2C=CC=CC(=CC=C1)C2)[C@@H]1CC2CCN1CC2` (relative stereo), the Heart rate in [2] amounted to 156 min⁻¹; in assay [3] it was 216 min⁻¹. Also, in [4], the Duration of reversal is on record as more than 120 min. The compound also showed an Ouabain in assay [5] of 70 µg/kg. The same compound registered a Dose in assay [6] of 15 mg/kg. The “No. of dogs reverted” value in assay [7] is 1. Moreover, the “No. of dogs used” value in [8] is recorded as 1. In assay [1], the Activity came out at 0.99.
On to `Cn1ccnc1[C@@H](O)[C@@H]1CC2CCN1CC2` (relative stereo), for which the Activity in assay [1] stood at 0.61.
For the compound `COc1ccc(C(O)(c2ccc(OC)cc2)C2CC3CCN2CC3)cc1` (stereo not drawn), the Heart rate is 168 min⁻¹ in assay [2] and 240 min⁻¹ in [3]. Also, in [4], the Duration of reversal was 14 min. The compound also returned an Ouabain in [5] of 60 µg/kg. The compound further came in with a Dose in [6] of 5 mg/kg. Moreover, the “No. of dogs reverted” value in assay [9] was 1. For the same compound, the “No. of dogs used” value in assay [10] was determined as 1. The compound further yielded an Activity in assay [1] of 0.54.
`O[C@H](c1ccccc1)[C@@H]1CC2CCN1CC2` (relative stereo) registered an Activity in assay [1] of 0.25.
The same measure, in the same setting: as for `CC(C)(C)[C@@H](O)[C@@H]1CC2CCN1CC2` (relative stereo), the figure is 0.13; as for `O[C@H](c1ccco1)[C@@H]1CC2CCN1CC2` (relative stereo), 0.09; as for `Cc1ccc([C@@H](O)[C@@H]2CC3CCN2CC3)cc1` (relative stereo), 0.23.
Take `O[C@@H](c1ccccc1)[C@@H]1CC2CCN1CC2` (relative stereo): the Activity in assay [1] is listed as 0.18.
On to `OC(c1ccccc1)(c1ccccc1)C1CC2CCN1CC2` (stereo not drawn), for which the Heart rate in assay [2] was 186 min⁻¹; in [3], 228 min⁻¹. The Duration of reversal in [4] is more than 120 min. The compound further displayed an Ouabain in [5] of 70 µg/kg. This compound also displayed a Dose in assay [6] of 5 mg/kg. Also, the “No. of dogs reverted” value in assay [9] is 2. In assay [10], the “No. of dogs used” value was 2. In [1], this compound returned an Activity of 0.85.
For the compound `OC(c1ccccc1)(c1nccs1)C1CC2CCN1CC2` (stereo not drawn), the values for the Heart rate in assay [2] and in [3] were 150 min⁻¹ and 207 min⁻¹, respectively. Besides, the Duration of reversal in [4] is given as more than 120 min. Moreover, the Ouabain in [5] was 75 µg/kg. The Dose in [6] was determined as 6.4 mg/kg. Moreover, the “No. of dogs reverted” value in assay [9] is 1. In assay [10], the “No. of dogs used” value is on record as 2. This compound registered an Activity in [1] of 0.25.
In the case of `OC(c1ccco1)(c1ccco1)C1CC2CCN1CC2` (stereo not drawn), the Heart rate in assay [2] amounted to 180 min⁻¹; in [3], 240 min⁻¹. The Duration of reversal in assay [4] is reported as more than 120 min. The same compound registered an Ouabain in assay [5] of 70 µg/kg. The same compound gave a Dose in assay [6] of 15 mg/kg. Also, the “No. of dogs reverted” value in [9] came out at 1. The “No. of dogs used” value in assay [10] was 1. In [1], this compound showed an Activity of 0.27.
In the case of `O[C@H](c1ccncc1)[C@@H]1CC2CCN1CC2` (relative stereo), the Activity in assay [1] is recorded as 0.08.
In the case of `Cc1ccc(C(O)(c2ccc(C)cc2)C2CC3CCN2CC3)cc1` (stereo in doubt; 21), the Heart rate is 134 min⁻¹ in assay [2] and 220 min⁻¹ in assay [3]. Also, the Duration of reversal in assay [4] is given as 85 min. Also, the Ouabain in assay [5] was determined as 83 µg/kg. Further, the Dose in assay [6] is 11.7 mg/kg. The “No. of dogs reverted” value in assay [9] amounted to 3. The “No. of dogs used” value in [10] came out at 3. The compound also returned an Activity in assay [1] of 0.86.
In the case of `COc1ccc([C@](O)(c2cc(Br)ccc2OC)C2CC3CCN2CC3)cc1` (stereo partly drawn), the Heart rate in assay [2] came to 160 min⁻¹; in [3], 180 min⁻¹. Moreover, in assay [4], the Duration of reversal is listed as 0 min. In [5], this compound displayed an Ouabain of 100 µg/kg. In assay [6], the Dose came to 15 mg/kg. Moreover, the “No. of dogs reverted” value in [9] is reported as 0. The “No. of dogs used” value in assay [10] stood at 1. The compound further yielded an Activity in assay [1] of 1.2.
On to `COc1ccc(Br)cc1C(O)(c1cc(Br)ccc1OC)C1CC2CCN1CC2` (stereo not drawn), for which the figures for the Heart rate in [2] and in assay [3] were 162 min⁻¹ and 210 min⁻¹, respectively. For the same compound, the Duration of reversal in [4] was more than 120 min. The compound further gave an Ouabain in assay [5] of 70 µg/kg. This compound also displayed a Dose in assay [6] of 10 mg/kg. The “No. of dogs reverted” value in assay [9] worked out at 1. Besides, the “No. of dogs used” value in assay [10] is 1. The Activity in assay [1] is 0.92.
With `CC(C)NCC(O)COc1cccc2ccccc12` (stereo not drawn) [PROPRANOLOL], the Heart rate in assay [2] amounted to 138 min⁻¹; in [3], 211 min⁻¹. Besides, the Duration of reversal in assay [4] was found to be 80 min. The Ouabain in [5] was 72 µg/kg. The Dose in assay [6] was 5 mg/kg. The “No. of dogs reverted” value in assay [9] worked out at 5. The “No. of dogs used” value in assay [10] is listed as 5.
For `C=C[C@H]1CN2CC[C@H]1C[C@@H]2[C@@H](O)c1ccnc2ccc(OC)cc12` [QUINIDINE], the Heart rate in assay [2] is 170 min⁻¹; in assay [3] it was 211 min⁻¹. Moreover, in assay [4], the Duration of reversal was 31 min. Further, the Ouabain in assay [5] is 59 µg/kg. The compound also registered a Dose in assay [6] of 9 mg/kg. Also, in assay [9], the “No. of dogs reverted” value worked out at 10. Further, the “No. of dogs used” value in assay [10] was 13. Also, the Activity in assay [1] was determined as 1.15.
As for `CCN(CC)CC(=O)Nc1c(C)cccc1C` [LIDOCAINE], the Heart rate was 169 min⁻¹ in assay [2] and 223 min⁻¹ in assay [3]. Besides, the Duration of reversal in assay [4] was 51 min. Moreover, the Ouabain in [5] turned out to be 74 µg/kg. Besides, in assay [6], the Dose is 5 mg/kg. Also, the “No. of dogs reverted” value in assay [9] stood at 5. Further, the “No. of dogs used” value in [10] came out at 5. This compound also showed an Activity in assay [1] of 0.66.
`O[C@H](c1ccc(Cl)cc1)[C@@H]1CC2CCN1CC2` (relative stereo): the Heart rate was found to be 160 min⁻¹ in assay [2] and 222 min⁻¹ in assay [3]. Also, the Duration of reversal in [4] is 0 min. In [5], this compound registered an Ouabain of 70 µg/kg. This compound registered a Dose in [6] of 15 mg/kg. For the same compound, in assay [9], the “No. of dogs reverted” value is 0. In addition, in [10], the “No. of dogs used” value turned out to be 1. In addition, in assay [1], the Activity was 0.43.

(Values after ChEMBL document CHEMBL1121389, “Mono- and diaryl-2-quinuclidinylcarbinols with local anesthetic and antiarrhythmic activity” (1980).)
